# Published values from different studies.
# Each line is one published result; the experiments were not run side by side.
# KIT L576P: Mast/stem cell growth factor receptor Kit (KIT, Homo sapiens, UniProt P10721, L576P)
# KIT: Mast/stem cell growth factor receptor Kit (KIT, Homo sapiens, UniProt P10721)
# KIT D816H: Mast/stem cell growth factor receptor Kit (KIT, Homo sapiens, UniProt P10721, D816H)
# KIT D816V: Mast/stem cell growth factor receptor Kit (KIT, Homo sapiens, UniProt P10721, D816V)
target,observed,action,technique,tested at,quantity,result,SMILES
KIT L576P,binding,,competition with immobilised ligand,0.5 µM,remaining binding,87%,CCCCC(=O)Nc1ccc(-c2ccc3ncn(CCC)c(=O)c3c2)cn1
"Mast/stem cell growth factor receptor Kit (KIT, Homo sapiens, UniProt P10721, V559D)",binding,,,0.1 µM,remaining binding,3.7%,C1=C/COCc2cc(ccc2OCCN2CCCC2)Nc2nccc(n2)-c2cccc(c2)COC/1
KIT,binding,,,1 µM,remaining binding,111%,COc1ccc2oc(-c3ccc4nc(N)oc4c3)c/c(=N\c3ccccc3NC(=O)CCN)c2c1
KIT,cell-free assay,,competition with immobilised ligand,25 µM,remaining binding,49%,N#Cc1ccc(NC(=O)Nc2ccccc2)cc1
"Mast/stem cell growth factor receptor Kit (KIT, Homo sapiens, UniProt P10721, T670I/V559D)",binding,,,1 µM,remaining binding,49%,COc1ccc2[nH]c3c4[nH]c5ccc(OC)cc5c4c4c(c3c2c1)C(=O)NC4=O
KIT D816H,enzyme activity,inhibitor,,1 µM,inhibition,98%,CO[C@@H]1[C@H](N(C)C(=O)c2ccccc2)C[C@H]2O[C@]1(C)n1c3ccccc3c3c4c(c5c6ccccc6n2c5c31)C(=O)NC4
KIT D816V,binding,,,1 µM,remaining binding,23%,CN1CCN(C(=O)c2ccc(NC(=O)Nc3ccc(N(C)c4ccnc(Nc5ccc(CS(C)(=O)=O)cc5)n4)cc3)cc2)CC1
"Mast/stem cell growth factor receptor Kit (KIT, Homo sapiens, UniProt P10721, V559D/V654A)",enzyme activity,inhibitor,,1 µM,inhibition,0%,CC#CC(=O)N1CCC[C@H]1c1nc(-c2ccc(C(=O)Nc3ccccn3)cc2)c2c(N)nccn12
KIT D816H,binding,,,1 µM,remaining binding,99%,Cc1ccc(NC(=O)c2ccnc(C(F)(F)F)c2)cc1-c1cc(OCCO)nc(N2CCOCC2)c1
KIT,cell-free assay,,,1 µM,remaining signal,73%,C#Cc1cnc(Nc2ccnc(CO)c2)nc1Nc1ccccc1S(C)(=O)=NC#N (stereo not drawn)
KIT D816V,cell-free assay,,,1 µM,remaining signal,3.6%,C[C@H]1CC[C@H](n2c3cnccc3c3cnc(Nc4ccc5c(n4)CCN(C(=O)CO)C5)nc32)CC1
KIT L576P,enzyme activity,inhibitor,,1 µM,inhibition,5%,C=CC(=O)N1CCC([C@@H]2CCNc3c(C(N)=O)c(-c4ccc(Oc5ccccc5)cc4)nn32)CC1
